Test results reported in PubChem BioAssay AID488902 (Broad Institute, 2010).
The source made the active and inactive calls.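 How the source made its calls: active means rising caspase curve whose AC50 is at most ten times the top dose tested; inconclusive means flat fit between 30 and 70%, or a poor fit; inactive means the rest.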

tested on: wild-type MEF caspase activation, Caspase-Glo luminescence, 3 h; assay: caspase activation in wild-type MEFs, dose response, counter-screen for A1 (Bcl2-A1) inhibitor project, cell-based, wild-type MEF, Caspase-Glo luminescence, dry powder (AID 488902); conditions: not given
Outline: (§1)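 Test system: unprimed wild-type MEF cells. Technique: luminescence with CaspaseGlo reagent, 1:1 dilution in 50 mM HEPES. Compound dosing: dose-response series from dry powder, 100 nL pinned per well. Read-out: caspase activation. Timing: compound 3 h at 37 °C, 5% CO2, caspase reagent 1 h.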

For `Cc1cc(C(=O)CCl)c(C)n1CCc1ccc(Cl)cc1`, which AC50 is on record?
Its AC50 is 16.3 µM.

With `Cc1cccc(NC(=O)/C(C#N)=C/c2cn(CC(=O)NCc3ccco3)c3ccccc23)c1` as the compound, how does the AC50 read?
The AC50 was 4.34 µM.

Which AC50 does the source give for `COc1ccc(N(C(=O)CCl)C(C(=O)NCCc2ccccc2)c2cccs2)cc1Cl` (stereo not given) here?
Its AC50 is 15.5 µM.

Which AC50 does the source give for `COc1cc(CN2CCN(c3cc(C)ccc3C)CC2)ccc1O` here?
The AC50 was > 150 µM (inactive).

With `CCc1cc2c(=O)c(-c3cnn(-c4ccccc4)c3)c(C)oc2cc1OCC(=O)Nc1cccc(C)c1` as the compound, how does the AC50 read?
The AC50 was 2.93 µM.

tested on: not listed separately; assay: as above; conditions: wild-type MEF caspase activation, Caspase-Glo luminescence, 3 h; at 135 µM (top of the series)
Outline: as §1

With `CC(=O)N[C@H]1[C@H](O[C@H]2CC[C@@]3(C)C(CC[C@]4(C)C3CC=C3[C@@H]5CC(C)(C)CC[C@]5(C(=O)OC5OCC(O)C(O)C5O)C(O)C[C@]34C)C2(C)C)O[C@H](COC2OCC(O)C(OC3OCC(O)C(O)C3O)C2O)[C@@H](O[C@@H]2O[C@@H](C)[C@H](O)[C@@H](O)[C@H]2O[C@@H]2O[C@@H](C)[C@H](O)[C@@H](O)[C@H]2O)[C@@H]1O` (stereo not given in full) as the compound, how does the caspase activation read?
Its caspase activation is -0.32% (inactive).

same assay, conditions: wild-type MEF caspase activation, Caspase-Glo luminescence, 3 h; at 150 µM (top of the series)

For `O=C(CCl)N=c1sccn1Cc1ccccc1Cl`, which caspase activation is on record?
Its caspase activation is 0.637% (inactive).

For `CCOC(=O)CSC1=N/C(=C/c2ccc(-n3cncn3)cc2)C(=O)N1C(C)=O`, which caspase activation is on record?
The caspase activation was 2.7% (inactive).

With `Cn1c(=NC(=O)CCl)sc2ccccc21` as the compound, how does the caspase activation read?
Its caspase activation is 0.0802% (inactive).

With `COc1cccc(C(=O)C(C#N)=C(SC)SC)c1` as the compound, how does the caspase activation read?
The caspase activation was -1.91% (inactive).

With `O=C(Oc1cccc(/C=N/Nc2nc(Nc3ccccc3)nc(N3CCOCC3)n2)c1)c1ccco1` as the compound, how does the caspase activation read?
The caspase activation was 0.0158% (inactive).

For `C=C1[C@@H](C)[C@H]2[C@H](Cc3ccccc3)NC(=O)[C@]23OC(=O)/C=C\[C@H](O)CCC[C@@H](C)C/C=C/[C@H]3[C@@H]1O`, which caspase activation is on record?
Its caspase activation is 0.465% (inactive).

With `C/C1=C/C(=O)O[C@@H]2C[C@@H](CC[C@H](C)/C=C\CC1)O[C@@](O)(C1CSC(=O)N1)C2` (stereo not given in full) as the compound, how does the caspase activation read?
Its caspase activation is 0.912% (inactive).

Which caspase activation does the source give for `Cc1ccc(CS(=O)(=O)c2ncc(Cl)c(C(=O)Nc3nnc(C(C)C)s3)n2)cc1` here?
Its caspase activation is -1.41% (inactive).

With `C=C1[C@@H](C)[C@H]2[C@H](Cc3ccccc3)NC(=O)[C@]23[C@H](OC(C)=O)/C=C/[C@](C)(O)C(=O)[C@@H](C)C/C=C/[C@H]3[C@@H]1O` as the compound, how does the caspase activation read?
Its caspase activation is -0.119% (inactive).

With `Cc1ccc(Sc2c([N+](=O)[O-])c(=O)n(C)c3ccccc23)cc1` as the compound, how does the caspase activation read?
Its caspase activation is 1.56% (inactive).

Which caspase activation does the source give for `CC(C)(C)n1nc(-c2ccc(Cl)cc2)c2c(N)ncnc21` here?
The caspase activation was 2.53% (inactive).

With `Cc1c(C=O)c(C=O)c(C)n1Cc1ccccc1` as the compound, how does the caspase activation read?
Its caspase activation is 1.13% (inactive).

For `Nc1nc(F)nc2c1ncn2[C@@H]1O[C@H](CO)[C@@H](O)[C@H]1O`, which caspase activation is on record?
The caspase activation was -0.43% (inactive).

For `CCc1nnc(NC(=O)c2nc(S(=O)(=O)Cc3ccccc3)ncc2Cl)s1`, which caspase activation is on record?
Its caspase activation is -0.316% (inactive).

For `CC(=O)OC(C)(C)/C=C/C(=O)[C@](C)(O)C1[C@H](O)C[C@@]2(C)C3CC=C4C(C[C@H](O)C(=O)C4(C)C)[C@]3(C)C(=O)C[C@]12C` (stereo not given in full), which caspase activation is on record?
The caspase activation was 0.64% (inactive).

With `COc1cc(/C=C(/C#N)c2nc3ccccc3[nH]2)ccc1OCC(=O)Nc1ccccc1C(C)C` as the compound, how does the caspase activation read?
Its caspase activation is 0.773% (inactive).

With `Cc1cccc(CS(=O)(=O)c2ncc(Cl)c(C(=O)Nc3nnc(C(C)C)s3)n2)c1` as the compound, how does the caspase activation read?
Its caspase activation is -1.13% (inactive).

For `CCSc1nnc(NC(=O)c2nc(S(=O)(=O)Cc3ccc(F)cc3)ncc2Cl)s1`, which caspase activation is on record?
The caspase activation was -2.01% (inactive).

With `Cc1c(CCOC(=O)c2ccc(N3CCOCC3)c([N+](=O)[O-])c2)sc[n+]1CC#N` as the compound, how does the caspase activation read?
The caspase activation was 0.157% (inactive).
